Source: ChEMBL document CHEMBL2086271, “Bicyclic Cyclohexenones as Inhibitors of NF-κB Signaling” (ACS Med Chem Lett, 2012)
pIC50: −log10 of the molar value. Activity calls are given as the source filed them. The rule behind the calls is not given here.

Columns and labels:
[1] = test system: A549; assay: Inhibition of TNFalpha-induced NFkappaB in human A549 cells assessed as residual enzyme activity at 100 uM incubated for 30 mins prior to TNFalpha-induction measured after 7 hrs by luciferase reporter gene assay relative to control; assay type: cell-based
Outline: (§1)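 A549 human lung cells stably carry a luciferase reporter driven by six tandem consensus NF-κB sites. Signaling was induced with TNF-α, and compound was added at 100, 50 or 10 μM. Luciferase activity is expressed relative to the induced, DMSO-treated control, set at 100%. Mean ± SD reported.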

[2] = test system: A549; assay: Inhibition of TNFalpha-induced NFkappaB in human A549 cells assessed as residual enzyme activity at 50 uM incubated for 30 mins prior to TNFalpha-induction measured after 7 hrs by luciferase reporter gene assay relative to control; assay type: cell-based; outline: as §1
[3] = test system: A549; assay: Inhibition of TNFalpha-induced NFkappaB in human A549 cells assessed as residual enzyme activity at 10 uM incubated for 30 mins prior to TNFalpha-induction measured after 7 hrs by luciferase reporter gene assay relative to control; assay type: cell-based; outline: as §1
[4] = test system: CCRF-CEM; assay: Cytotoxicity against human CCRF-CEM cells after 48 hrs by alamar blue assay; assay type: functional, cell-based
Outline: (§2)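 Viability read by Alamar Blue staining after 48 h exposure to a range of concentrations. Vero (African green monkey kidney epithelial), RWPE-1, DU-145 and CCRF-CEM human cells were used. IC50 is reported as mean ± SD.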

[5] = test system: DU-145; assay: Cytotoxicity against human DU145 cells after 48 hrs by alamar blue assay; assay type: functional, cell-based; outline: as §2
[6] = test system: A549; assay: Cytotoxicity against human TNFalpha-induced A549 cells assessed as decrease in cell viability at 50 uM incubated for 30 mins prior to TNFalpha-induction measured after 7 hrs by alamar blue staining relative to control; assay type: cell-based; settings: a549, 7 h
[7] = test system: DU-145; assay: Ratio of cryptocaryone IC50 to compound IC50 for human DU145 cells; assay type: functional
[8] = test system: Vero; assay: Cytotoxicity against african green monkey Vero cells after 48 hrs by alamar blue assay; assay type: cell-based; settings: Chlorocebus sabaeus; outline: as §2
[9] = Cytotoxicity against human RWPE1 cells after 48 hrs by alamar blue assay; assay type: cell-based; settings: RWPE-1, 48 h; outline: as §2
[10] = Selectivity index, ratio of IC50 for human RWPE1 cells to IC50 for human DU145 cells; assay type: functional
[11] = test system: DU-145; assay: Inhibition of NFkappaB in human DU145 cells assessed as TNFalpha-induced IL8 protein level at 100 uM by ELISA; assay type: cell-based
Outline: (§3)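 DU-145 cells were dosed with compound (100 or 33 μM) or DMSO vehicle, then NF-κB was induced with TNF-α. Secreted IL-8 in the culture medium was quantified by ELISA, with noninduced and induced controls. Mean ± SEM reported.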

[12] = Solubility of the compound in DMEM media; assay type: physicochemical
[13] = test system: DU-145; assay: Inhibition of IkappaB in human DU145 cells assessed as inhibition of TNFalpha-induced NFkappaB p65 nuclear translocation at 100 uM incubated for 14 hrs prior to TNFalpha-induction measured after 2 hrs by Western blot analysis; assay type: cell-based
[14] = test system: CCRF-CEM; assay: Inhibition of IkappaB in human CCRF-CEM cells assessed as inhibition of PMA-induced NFkappaB p65 nuclear translocation at 100 uM incubated for 12 hrs prior to TNFalpha-induction measured after 4 hrs by Western blot analysis; assay type: cell-based
[15] = test system: DU-145; assay: Partial inhibition of IkappaB in human DU145 cells assessed as inhibition of TNFalpha-induced NFkappaB p65 nuclear translocation at 25 uM incubated for 14 hrs prior to TNFalpha-induction measured after 2 hrs by Western blot analysis; assay type: cell-based
[16] = test system: CCRF-CEM; assay: Partial inhibition of IkappaB in human CCRF-CEM cells assessed as inhibition of PMA-induced NFkappaB p65 nuclear translocation at 25 uM incubated for 12 hrs prior to TNFalpha-induction measured after 4 hrs by Western blot analysis; assay type: cell-based
[17] = test system: DU-145; assay: Inhibition of NFkappaB in human DU145 cells assessed as inhibition of TNFalpha-induced IL8 mRNA production at 33 uM by RT-PCR analysis; assay type: cell-based
Outline: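 DU-145 cells were dosed with compound (100 or 33 μM) or DMSO vehicle, then induced with TNF-α. IL-8 mRNA was analysed by semiquantitative RT-PCR, with GAPDH as reference. Noninduced and induced cells served as controls.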

[18] = test system: DU-145; assay: Inhibition of NFkappaB in human DU145 cells assessed as inhibition of TNFalpha-induced IL8 protein production at 33 uM by ELISA; assay type: cell-based; outline: as §3

Question: For `CC(=O)[C@H]1CO[C@]2(C)C=C(c3ccccc3)[C@H](O)C[C@H]12` (racemic), which inhibition [1] is on record?
Answer: inactive

Question: What about the inhibition [2] of the same compound?
Answer: inactive

Question: What about the inhibition [3] of the same compound?
Answer: inactive

Question: What does the source list for `CC(=O)O/C(C)=C1\CO[C@]2(C)C=C(Br)C(=O)C[C@H]12` (racemic)?
Answer: inhibition [1]: inactive; inhibition [2]: inactive; inhibition [3]: inactive

Question: With `CC(=O)O/C(C)=C1\CO[C@]2(c3ccccc3)C=CC(=O)C[C@H]12` (racemic; form 2) [listing 1 of 2 here] as the compound, how does the pIC50 ([4]; Homo sapiens, CCRF-CEM, 48 h) read?
Answer: 4.72

Question: What about the pIC50 ([5]; du-145) of the same compound?
Answer: 4.34

Question: For `CC(=O)O/C(C)=C1\CO[C@]2(c3ccccc3)C=CC(=O)C[C@H]12` (racemic; form 1) [listing 1 of 2 here], which Activity [6] is on record?
Answer: 5%

Question: And the pIC50 ([4]; ccrf-cem)?
Answer: 4.58

Question: And the pIC50 ([5]; Homo sapiens, DU-145, 48 h)?
Answer: 4.44

Question: And the “Ratio IC50” value [7]?
Answer: 15

Question: What about the pIC50 [8] of the same compound?
Answer: < 3.30

Question: What about the pIC50 [9] of the same compound?
Answer: 4.01

Question: What about the “Ratio IC50” value [10] of the same compound?
Answer: 2.75

Question: Which Activity [1] does the source give for `CC(=O)O/C(=C1\CO[C@]2(C)CCC(=O)C[C@H]12)c1ccccc1` (racemic) here?
Answer: 76.1%

Question: What about the Activity [2] of the same compound?
Answer: 94.4%

Question: What about the Activity [3] of the same compound?
Answer: 109%

Question: What about the pIC50 ([4]; Homo sapiens, CCRF-CEM, 48 h) of the same compound?
Answer: < 3.30

Question: What about the pIC50 ([5]; Homo sapiens, DU-145, 48 h) of the same compound?
Answer: < 3.30

Question: What about the pIC50 [8] of the same compound?
Answer: < 3.30

Question: What about the pIC50 [9] of the same compound?
Answer: < 3.30

Question: What about the Activity [11] of the same compound?
Answer: 4900 pg/mL

Question: With `CC(=O)O/C(C)=C1\CO[C@]2(C)C=CC(=O)C[C@]12C` (racemic) as the compound, how does the inhibition [1] read?
Answer: inactive

Question: And the inhibition [2]?
Answer: inactive

Question: And the inhibition [3]?
Answer: inactive

Question: With `O=C1C[C@@H]2/C(=C(O)\C=C\c3ccccc3)C(=O)C=C[C@@H]2O1` [CRYPTOCARYONE] as the compound, how does the pIC50 ([5]; Homo sapiens, DU-145, 48 h) read?
Answer: 5.64

Question: Which inhibition [1] does the source give for `CC(=O)O/C(C)=C1\CO[C@]2(C)C=C(C)C(=O)C[C@H]12` (racemic) here?
Answer: inactive

Question: And the inhibition [2]?
Answer: inactive

Question: And the inhibition [3]?
Answer: inactive

Question: For `CO[C@@]12C=C(Br)C(=O)C[C@@H]1/C(=C(/OC(C)=O)c1ccccc1)CC2` (racemic), which solubility [12] is on record?
Answer: Insoluble

Question: For `CC(=O)O/C(=C1\CO[C@]2(C)C=CC(=O)C[C@H]12)c1ccccc1` (racemic), which Activity [1] is on record?
Answer: 33.9%

Question: What about the Activity [2] of the same compound?
Answer: 61.6%

Question: And the Activity [3]?
Answer: 90.9%

Question: What about the Activity [6] of the same compound?
Answer: 10%

Question: And the pIC50 ([4]; Homo sapiens, CCRF-CEM, 48 h)?
Answer: 4.58

Question: What about the pIC50 ([5]; Homo sapiens, DU-145, 48 h) of the same compound?
Answer: 4.47

Question: And the “Ratio IC50” value [7]?
Answer: 15

Question: What about the pIC50 [8] of the same compound?
Answer: < 3.30

Question: What about the pIC50 [9] of the same compound?
Answer: 4.83

Question: What about the “Ratio IC50” value [10] of the same compound?
Answer: 0.44

Question: What about the inhibition [13] of the same compound?
Answer: Active

Question: What about the inhibition [14] of the same compound?
Answer: Active

Question: What about the inhibition [15] of the same compound?
Answer: Active

Question: And the inhibition [16]?
Answer: Active

Question: And the inhibition [17]?
Answer: Active

Question: And the Activity [18]?
Answer: 3480 pg/mL

Question: Which inhibition [1] does the source give for `CC(=O)O/C(C)=C1\CO[C@]2(C)C=C(Br)[C@H](O)C[C@H]12` (racemic) here?
Answer: inactive

Question: And the inhibition [2]?
Answer: inactive

Question: And the inhibition [3]?
Answer: inactive

Question: With `CC(=O)O/C(C)=C1\CO[C@]2(c3ccccc3)C=CC(=O)C[C@H]12` (racemic; form 1) [listing 2 of 2 here] as the compound, how does the Activity [1] read?
Answer: 17.3%

Question: What about the Activity [2] of the same compound?
Answer: 36.2%

Question: And the Activity [3]?
Answer: 93.7%

Question: And the inhibition [13]?
Answer: Active

Question: And the inhibition [14]?
Answer: Active

Question: What about the inhibition [15] of the same compound?
Answer: Active

Question: What about the inhibition [16] of the same compound?
Answer: Active

Question: What about the inhibition [17] of the same compound?
Answer: Active

Question: What about the Activity [18] of the same compound?
Answer: 2970 pg/mL

Question: With `CC(=O)O/C(C)=C1\CO[C@]2(c3ccccc3)C=CC(=O)C[C@H]12` (racemic; form 2) [listing 2 of 2 here] as the compound, how does the Activity [2] read?
Answer: 18%
